From ChEMBL document CHEMBL1123529, “Analogues of substance P. Peptides containing D-amino acid residues in various positions of substance P and displaying agonist or receptor selective antagonist effects” (1986) come the findings set out here.

The structures appear in SMILES notation. “And” between values parts separate entries of the source, which are not always exact repeats. Equal entries are not always repeated.

For assay [1], the target named is Substance-P receptor (Cavia porcellus) (UniProt P30547). Kind of assay: Antagonistic activity against Substance P receptor in guinea pig ileum at concentration of 5 uM. The assay is classed as functional, tissue-based. Put shortly:
(§1)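 Distal ileum from Dunkin-Hartley guinea pigs (300-350 g, both sexes) in a Krebs organ bath at 37 °C, gassed with 95% O2/5% CO2. Agonist (SP or SP(6-11)) dose-response curves run on a 3-min cycle with 1-min contact, with and without antagonist. Dose ratio = agonist EC50 with antagonist / EC50 alone. At least two preparations per compound; ratios below 2 taken as insignificant.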

The target in assay [2] is Substance-P receptor (Rattus norvegicus) (UniProt P14600). Description: Antagonistic activity against Substance P(6-11) receptor in rat spinal cord at concentration of 5 uM.
The target is the same in assay [3]. Kind of assay: Antagonistic activity against Substance P receptor in rat spinal cord at concentration of 5 uM.
Assay [4] addresses Substance-P receptor (Cavia porcellus) (UniProt P30547). Description: Antagonistic activity against Substance P(6-11) receptor in guinea pig ileum at concentration of 5 uM. The format is functional, tissue-based. The method, boiled down:
as §1

Assay [5] can be described thus: In vitro antagonistic activity against Substance P on guinea pig ileum at concentration of 10 uM. The assay is classed as functional, Cavia porcellus. Put shortly:
(§2)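 Dose-response curves used a 3-min cycle with 1-min contact and washout, with SP or SP(6-11)-hexapeptide as agonist. Dose ratio is the agonist EC50 with antagonist divided by the EC50 alone. At least two preparations per compound; ratios under 2 were considered insignificant.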

The nature of assay [6]: In vitro antagonistic activity against Substance P(6-11) in guinea pig ileum at concentration of 10 uM. The assay is classed as functional, Cavia porcellus. The method, boiled down:
as §2

Assay [7] concerns the target Substance-P receptor (Rattus norvegicus) (UniProt P14600). Description: Antagonistic activity against Substance P receptor in rat spinal cord at concentration of 50 uM.
Assay [8] concerns the target Metabotropic glutamate receptor 3 (Rattus norvegicus) (UniProt P31422). Kind of assay: Antagonistic activity against Glutamate receptor in rat spinal cord at concentration of 5 uM. The format is functional, tissue-based. The method, boiled down: (§3)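 Neonatal hemisectioned spinal cord from Wistar rats (Alderley Park strain, 2-7 days old), anaesthetised with intraperitoneal urethane (25% w/v, […]) and then decapitated. Cord superfused with oxygenated medium at 1 mL/min. Agonist (SP, SP(6-11), glutamate or carbachol) applied as 2-mL doses in the superfusate. Antagonist superfused for at least 15 min before agonists were retested. Read-out: % change in ventral root–cord DC potential response amplitude.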

Assay [9] concerns the target Substance-P receptor (Rattus norvegicus) (UniProt P14600). Description: Antagonistic activity against Substance P(6-11) receptor in rat spinal cord at concentration of 50 uM.
Assay [10] has as its target Substance-P receptor (Cavia porcellus) (UniProt P30547). Description: Evaluated in vitro for percent agonist activity in guinea pig ileum (substance P receptor). The assay is classed as functional, tissue-based.
Assay [11] deals with Metabotropic glutamate receptor 3 (Rattus norvegicus) (UniProt P31422). Kind of assay: Antagonistic activity against Glutamate receptor in rat spinal cord at concentration of 50 uM. The format is functional, tissue-based. Put shortly: as §3
In assay [12] the target is Substance-P receptor (Cavia porcellus) (UniProt P30547). Description: Antagonistic activity against Substance P(6-11) receptor in guinea pig ileum at concentration of 50 uM. The format is functional, tissue-based. Put shortly:
as §1

For assay [13] the target is unchanged. Kind of assay: Antagonistic activity against Substance P receptor in guinea pig ileum at concentration of 50 uM. The assay is classed as functional, tissue-based. The method, boiled down:
as §1

For assay [14] the target is unchanged. Description: Antagonistic activity against Substance P receptor in guinea pig ileum at concentration of 14 uM. The assay is classed as functional, tissue-based. Put shortly:
as §1

For assay [15] the target is unchanged. Kind of assay: Antagonistic activity against Substance P(6-11) receptor in guinea pig ileum at concentration of 14 uM. The assay is classed as functional, tissue-based. Put shortly: as §1
The target of assay [16] is Metabotropic glutamate receptor 3 (Rattus norvegicus) (UniProt P31422). Description: Antagonistic activity against Glutamate receptor in rat spinal cord at concentration of 25 uM. The format is functional, tissue-based. The method, boiled down:
as §3

The target in assay [17] is Substance-P receptor (Rattus norvegicus) (UniProt P14600). Description: Antagonistic activity against Substance P(6-11) receptor in rat spinal cord at concentration of 25 uM.
Assay [18] addresses Substance-P receptor (Cavia porcellus) (UniProt P30547). Kind of assay: Antagonistic activity against Substance P(6-11) receptor in guinea pig ileum at concentration of 47 uM. The format is functional, tissue-based. Put shortly: as §1
Assay [19] has the same target. Kind of assay: Antagonistic activity against Substance P receptor in guinea pig ileum at concentration of 6.4 uM. The format is functional, tissue-based. Put shortly:
as §1

For assay [20] the target is unchanged. Kind of assay: Antagonistic activity against Substance P(6-11) receptor in guinea pig ileum at concentration of 6.4 uM. The format is functional, tissue-based. Put shortly:
as §1

In assay [21] the target is Substance-P receptor (Rattus norvegicus) (UniProt P14600). Description: Antagonistic activity against Substance P receptor in rat spinal cord at concentration of 25 uM.
The target in assay [22] is Substance-P receptor (Cavia porcellus) (UniProt P30547). Description: Antagonistic activity against Substance P receptor in guinea pig ileum at concentration of 47 uM. The format is functional, tissue-based. Put shortly: as §1
For assay [23] the target is unchanged. Description: Antagonistic activity against Substance P(6-11) receptor in guinea pig ileum at concentration of 1 uM. The assay is classed as functional, tissue-based. Put shortly: as §1
The target is the same in assay [24]. Description: Antagonistic activity against Substance P in guinea pig ileum at concentration of 1 uM. The assay is classed as functional, tissue-based. The method, boiled down:
as §1

Assay [25] shares this target. Description: Antagonistic activity against Substance P(6-11) receptor in guinea pig ileum at concentration of 10 uM. The assay is classed as functional, tissue-based. The method, boiled down: as §1
The target is the same in assay [26]. Description: Antagonistic activity against Substance P in guinea pig ileum at concentration of 10 uM. The format is functional, tissue-based. Put shortly: as §1

Sequence of Metabotropic glutamate receptor 3 (Rattus norvegicus) (P31422 23-879 limits assumed): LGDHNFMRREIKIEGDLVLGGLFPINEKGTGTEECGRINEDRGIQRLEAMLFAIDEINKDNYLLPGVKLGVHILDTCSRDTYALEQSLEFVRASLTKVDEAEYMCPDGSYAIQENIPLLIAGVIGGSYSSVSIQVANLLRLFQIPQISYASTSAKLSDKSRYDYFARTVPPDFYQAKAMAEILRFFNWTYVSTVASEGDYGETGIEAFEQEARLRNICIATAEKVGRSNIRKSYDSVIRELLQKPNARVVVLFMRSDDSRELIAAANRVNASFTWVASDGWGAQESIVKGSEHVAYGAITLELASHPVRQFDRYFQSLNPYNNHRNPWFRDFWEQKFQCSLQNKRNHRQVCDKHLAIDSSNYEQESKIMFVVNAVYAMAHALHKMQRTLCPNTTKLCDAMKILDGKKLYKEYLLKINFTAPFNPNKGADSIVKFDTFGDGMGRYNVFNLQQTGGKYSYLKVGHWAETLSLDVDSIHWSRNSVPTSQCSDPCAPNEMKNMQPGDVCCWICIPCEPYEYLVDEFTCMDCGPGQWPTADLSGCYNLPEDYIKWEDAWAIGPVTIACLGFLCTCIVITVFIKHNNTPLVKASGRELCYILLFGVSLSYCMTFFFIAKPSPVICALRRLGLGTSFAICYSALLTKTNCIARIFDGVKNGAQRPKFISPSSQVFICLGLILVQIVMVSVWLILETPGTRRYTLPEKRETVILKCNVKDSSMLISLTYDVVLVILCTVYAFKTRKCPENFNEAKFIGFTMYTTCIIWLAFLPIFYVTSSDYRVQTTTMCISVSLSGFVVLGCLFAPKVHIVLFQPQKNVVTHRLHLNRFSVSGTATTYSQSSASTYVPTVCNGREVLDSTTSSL
Sequence of Substance-P receptor (Cavia porcellus) (P30547 whole entry): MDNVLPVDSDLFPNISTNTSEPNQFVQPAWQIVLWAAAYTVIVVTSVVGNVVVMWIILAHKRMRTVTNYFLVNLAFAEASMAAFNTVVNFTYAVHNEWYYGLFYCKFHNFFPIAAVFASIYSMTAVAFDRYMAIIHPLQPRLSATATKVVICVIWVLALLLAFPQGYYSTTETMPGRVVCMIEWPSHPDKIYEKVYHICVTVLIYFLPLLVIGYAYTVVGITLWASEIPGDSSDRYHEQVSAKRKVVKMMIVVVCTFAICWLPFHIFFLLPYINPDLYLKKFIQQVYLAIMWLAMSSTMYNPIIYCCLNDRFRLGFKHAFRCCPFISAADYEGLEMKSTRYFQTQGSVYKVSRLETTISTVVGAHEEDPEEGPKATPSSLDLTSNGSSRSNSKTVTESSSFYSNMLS
Sequence of Substance-P receptor (Rattus norvegicus) (P14600 whole entry, looked up, the tested form may be a part): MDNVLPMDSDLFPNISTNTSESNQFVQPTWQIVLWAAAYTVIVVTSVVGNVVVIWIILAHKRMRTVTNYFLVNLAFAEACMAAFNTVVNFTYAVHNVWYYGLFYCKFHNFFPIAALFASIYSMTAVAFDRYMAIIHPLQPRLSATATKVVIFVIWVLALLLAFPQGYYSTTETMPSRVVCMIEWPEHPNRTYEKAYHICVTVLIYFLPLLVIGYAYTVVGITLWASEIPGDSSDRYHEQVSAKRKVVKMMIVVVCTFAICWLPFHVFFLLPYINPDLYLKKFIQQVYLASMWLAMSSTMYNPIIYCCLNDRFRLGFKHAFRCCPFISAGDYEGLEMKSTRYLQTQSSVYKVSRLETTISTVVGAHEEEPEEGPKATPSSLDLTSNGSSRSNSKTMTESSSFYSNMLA

Regarding `CSCC[C@@H](NC(=O)[C@H](CC(C)C)NC(=O)[C@@H](Cc1c[nH]c2ccccc12)NC(=O)C(Cc1ccccc1)NC(=O)[C@@H](Cc1c[nH]c2ccccc12)NC(=O)[C@H](CCC(N)=O)NC(=O)[C@H](CCC(N)=O)NC(=O)C1CCCN1C(=O)[C@H](CCCCN)NC(=O)C1CCCN1C(=O)[C@@H](N)CCCN=C(N)N)C(=O)O` (stereo in doubt), the Activity turned out to be 6.3 dose ratio in [1], 3.4 dose ratio in assay [4], 5.3 dose ratio in [5] and 4.3 dose ratio in assay [6]. The Change in amplitude response is -62% in assay [2]; 21% in assay [3]; 16% in assay [7]; -20% in assay [8]; -100% in assay [9].
As to `COC(=O)[C@H](CCSC)NC(=O)[C@@H]1CCCN1C(=O)[C@H]1CCCN1C(=O)[C@H](Cc1ccccc1)NC(=O)[C@H](Cc1ccccc1)NC(=O)[C@H](CCC(N)=O)NC(=O)[C@H](CCC(N)=O)NC(=O)[C@@H]1CCCN1C(=O)[C@@H](CCCCNC(=O)OCc1ccccc1)NC(=O)[C@H]1CCCN1C(=O)[C@@H](CCCN=C(N)N)NC(=O)OCc1ccccc1`, the Change in amplitude response in [2] is -67%; in assay [11], 2%; in assay [7] it was 29% and 39%; in [9] it was -100%. In assay [10], the SP was 0%. The Activity in assay [12] was under 2 dose ratio; in [13] it was 3 dose ratio.
Turning to `COC(=O)[C@@H](CCSC)NC(=O)[C@H](CC(C)C)NC(=O)CNC(=O)[C@H](Cc1ccccc1)NC(=O)[C@H](Cc1ccccc1)NC(=O)[C@@H]1CCCN1C(=O)[C@H]1CCCN1C(=O)[C@@H]1CCCN1C(=O)[C@H](CCCCNC(=O)OCc1ccccc1)NC(=O)[C@@H]1CCCN1C(=O)[C@H](CCCN=C(N)N)NC(=O)OCc1ccccc1`, the Activity in assay [14] and in assay [15] was under 2 dose ratio in each case. For the same compound, in assay [10], the SP is 0.004%.
Regarding `CSCC[C@@H](NC(=O)[C@H](CC(C)C)NC(=O)[C@@H](Cc1c[nH]c2ccccc12)NC(=O)[C@H](Cc1c[nH]c2ccccc12)NC(=O)[C@@H](Cc1c[nH]c2ccccc12)NC(=O)[C@H](CCC(N)=O)NC(=O)[C@H](CCC(N)=O)NC(=O)[C@@H]1CCCN1C(=O)[C@H](CCCCN)NC(=O)[C@@H]1CCCN1C(=O)[C@@H](N)CCCN=C(N)N)C(=O)O`, the Change in amplitude response is 7% in assay [16], -55% in assay [17] and 30% in assay [21]. For the same compound, in assay [10], the SP was 0%. Moreover, the Activity in [18] was 16.1 dose ratio; in assay [19], 3.1 dose ratio; in assay [20], 2 dose ratio; in assay [22] it was 10.3 dose ratio.
For the compound `CSCC[C@@H](NC(=O)[C@H](CC(C)C)NC(=O)CNC(=O)[C@H](Cc1c[nH]c2ccccc12)NC(=O)[C@@H](Cc1c[nH]c2ccccc12)NC(=O)[C@H](CCC(N)=O)NC(=O)[C@H](CCC(N)=O)NC(=O)[C@@H]1CCCN1C(=O)[C@H](CCCCNC(=O)OCc1ccccc1)NC(=O)[C@@H]1CCCN1C(=O)[C@H](CCCN=C(N)N)NC(=O)OCc1ccccc1)C(=O)O`, the Activity was 1.8 dose ratio in assay [23], 1.1 dose ratio in assay [24], 18 dose ratio in assay [25] and 14.6 dose ratio in [26]. The same compound yielded an SP in assay [10] of 0%.
